Among the data in ChEMBL document CHEMBL4354819, “Discovery of Novel Small Molecule Dual Inhibitors Targeting Toll-Like Receptors 7 and 8” (J Med Chem, 2019) are inhibition, IC50 and Activity values, retold here.

The source made the active and inactive calls. The calls are words filed in the database; no cut-off is given here.

Series [1] has as its target Toll-like receptor 7 (Homo sapiens) (UniProt Q9NYK1). Description: Inhibition of human TLR7 expressed in HEK293 cells assessed as reduction in R848-induced NFkappaB production incubated for 16 hrs by quanti-blue SEAP assay. As to conditions: concentration not given here.
The target in series [2] is Toll-like receptor 8 (Homo sapiens) (UniProt Q9NR97). Description: Inhibition of human TLR8 expressed in HEK293 cells assessed as reduction in resiquimod-induced NFkappaB production at 1.5 to 5 uM incubated for 16 hrs by quanti-blue SEAP assay.
Series [3] has as its target T1, Toll-like receptor 8 (Homo sapiens) (UniProt Q9NR97).
T1 sequence (whole entry): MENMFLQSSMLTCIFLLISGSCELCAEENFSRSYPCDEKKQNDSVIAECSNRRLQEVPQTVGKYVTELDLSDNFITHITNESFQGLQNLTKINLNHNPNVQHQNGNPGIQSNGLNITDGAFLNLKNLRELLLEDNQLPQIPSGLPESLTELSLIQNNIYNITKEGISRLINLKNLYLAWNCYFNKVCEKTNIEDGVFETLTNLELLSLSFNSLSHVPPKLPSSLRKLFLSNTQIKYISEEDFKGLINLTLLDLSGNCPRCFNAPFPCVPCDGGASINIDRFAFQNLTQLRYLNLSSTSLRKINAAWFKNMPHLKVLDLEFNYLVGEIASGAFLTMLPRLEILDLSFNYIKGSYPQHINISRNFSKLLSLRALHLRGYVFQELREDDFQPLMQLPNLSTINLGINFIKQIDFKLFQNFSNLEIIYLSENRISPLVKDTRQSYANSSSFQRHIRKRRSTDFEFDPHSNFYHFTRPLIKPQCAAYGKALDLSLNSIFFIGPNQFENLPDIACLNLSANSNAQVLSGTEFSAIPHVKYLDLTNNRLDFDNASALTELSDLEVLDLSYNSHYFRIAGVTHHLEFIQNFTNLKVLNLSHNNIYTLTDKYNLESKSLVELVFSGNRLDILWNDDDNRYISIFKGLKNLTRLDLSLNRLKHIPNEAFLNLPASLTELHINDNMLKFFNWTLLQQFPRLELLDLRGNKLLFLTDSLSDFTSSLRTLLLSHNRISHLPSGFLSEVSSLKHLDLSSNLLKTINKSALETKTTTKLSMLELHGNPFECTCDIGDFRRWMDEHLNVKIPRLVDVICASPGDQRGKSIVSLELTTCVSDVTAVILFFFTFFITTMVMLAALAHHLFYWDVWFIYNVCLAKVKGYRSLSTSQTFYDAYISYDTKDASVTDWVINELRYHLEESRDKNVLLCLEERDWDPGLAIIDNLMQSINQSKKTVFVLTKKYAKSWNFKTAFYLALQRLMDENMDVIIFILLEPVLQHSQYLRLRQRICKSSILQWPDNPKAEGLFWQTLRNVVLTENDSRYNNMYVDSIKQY
Description: Inhibition of human TLR8 expressed in HEK293 cells assessed as reduction in R848-induced NFkappaB production at 1.5 to 5 uM incubated for 16 hrs by quanti-blue SEAP assay. The series is classed as cell-based. An outline of the steps: (§1)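 Selectivity panel in stably transfected HEK 293-Blue cells, each overexpressing one human TLR with an inducible SEAP reporter. Agonists: Pam3CSK4 (TLR1/2), Pam2CSK4 (TLR2/6), poly(I:C) (TLR3), LPS (TLR4), R848 (TLR7/8), ODN 2006 (TLR9). Cells were exposed to compound for 16 h. Activity = (raw − untreated)/(ligand + solvent − untreated), with ligand + solvent set as 100%.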

Series [4] deals with T2, Toll-like receptor 7 (Homo sapiens) (UniProt Q9NYK1).
T2 sequence (whole entry): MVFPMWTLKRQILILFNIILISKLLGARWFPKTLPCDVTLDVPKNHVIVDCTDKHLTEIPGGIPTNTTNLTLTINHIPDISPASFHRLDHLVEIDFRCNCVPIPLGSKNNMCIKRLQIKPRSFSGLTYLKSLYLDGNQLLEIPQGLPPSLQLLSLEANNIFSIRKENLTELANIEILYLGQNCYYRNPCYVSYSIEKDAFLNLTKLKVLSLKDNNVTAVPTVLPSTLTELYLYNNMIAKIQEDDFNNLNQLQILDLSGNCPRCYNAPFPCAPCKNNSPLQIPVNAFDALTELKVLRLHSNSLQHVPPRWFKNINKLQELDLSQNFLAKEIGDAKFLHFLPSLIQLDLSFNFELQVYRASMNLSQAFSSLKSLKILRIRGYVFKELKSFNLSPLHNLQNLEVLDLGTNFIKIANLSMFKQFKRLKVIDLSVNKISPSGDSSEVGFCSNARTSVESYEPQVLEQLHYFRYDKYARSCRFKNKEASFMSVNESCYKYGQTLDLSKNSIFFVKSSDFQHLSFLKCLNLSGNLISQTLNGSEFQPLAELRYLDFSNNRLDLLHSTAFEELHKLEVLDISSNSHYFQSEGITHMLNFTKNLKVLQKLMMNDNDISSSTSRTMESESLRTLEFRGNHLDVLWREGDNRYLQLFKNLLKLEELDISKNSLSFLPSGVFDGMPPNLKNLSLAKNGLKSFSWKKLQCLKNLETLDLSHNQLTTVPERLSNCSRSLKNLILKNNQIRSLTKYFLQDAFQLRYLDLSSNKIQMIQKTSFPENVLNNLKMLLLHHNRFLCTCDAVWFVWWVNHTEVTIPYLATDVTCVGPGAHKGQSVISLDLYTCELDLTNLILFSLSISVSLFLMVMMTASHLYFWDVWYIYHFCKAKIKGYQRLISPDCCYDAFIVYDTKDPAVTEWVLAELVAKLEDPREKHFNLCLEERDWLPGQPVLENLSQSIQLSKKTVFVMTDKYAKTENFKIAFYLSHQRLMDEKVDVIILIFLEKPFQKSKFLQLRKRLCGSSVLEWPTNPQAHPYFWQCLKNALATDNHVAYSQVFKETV
Description: Inhibition of human TLR7 expressed in HEK293 cells assessed as reduction in resiquimod-induced NFkappaB production at 1.5 to 5 uM incubated for 16 hrs by quanti-blue SEAP assay. The series is classed as cell-based. A digest of the protocol: as §1

For series [5], the target named is T1, Toll-like receptor 8 (Homo sapiens). The series can be described thus: Inhibition of human TLR8 expressed in HEK293 cells assessed as reduction in R848-induced NFkappaB production at 1.5 to 5 uM incubated for 16 hrs by quanti-blue SEAP assay.
Series [6] concerns the target T2, Toll-like receptor 7 (Homo sapiens). The series can be described thus: Inhibition of human TLR7 expressed in HEK293 cells assessed as reduction in R848-induced NFkappaB production incubated for 16 hrs by quanti-blue SEAP assay. The series is classed as cell-based. An outline of the steps: (§2)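 HEK 293-Blue cells stably expressing hTLR7 or hTLR8 with an inducible SEAP reporter were incubated 16 h with compound under 1 µg/mL R848 stimulation. SEAP was read at 620 nm. Data were normalized to the R848 control, and IC50 was taken from concentration-response curves. […] Mean ± s.d., n = 3 independent experiments.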

Series [7] concerns the target Toll-like receptor 4 (Homo sapiens) (UniProt O00206). The series can be described thus: Inhibition of human TLR4 expressed in HEK293 cells assessed as reduction in LPS-induced NFkappaB production at 1.5 to 5 uM incubated for 16 hrs by quanti-blue SEAP assay. The series is classed as cell-based. A digest of the protocol:
as §1

The target of a further series is TLR2/TLR6 (Homo sapiens) (UniProt O60603+Q9Y2C9). Description: Inhibition of human TLR2/6 expressed in HEK293 cells assessed as reduction in Pam2CSK4-induced NFkappaB production at 1.5 to 5 uM incubated for 16 hrs by quanti-blue SEAP assay. The series is classed as cell-based. A digest of the protocol: as §1
For series [8], the target named is Toll-like receptor 3 (Homo sapiens) (UniProt O15455). The series can be described thus: Inhibition of human TLR3 expressed in HEK293 cells assessed as reduction in poly(I:C)-induced NFkappaB production at 1.5 to 5 uM incubated for 16 hrs by quanti-blue SEAP assay. The series is classed as cell-based. A digest of the protocol: as §1
Chain of Toll-like receptor 3 (Homo sapiens) (O15455 whole entry): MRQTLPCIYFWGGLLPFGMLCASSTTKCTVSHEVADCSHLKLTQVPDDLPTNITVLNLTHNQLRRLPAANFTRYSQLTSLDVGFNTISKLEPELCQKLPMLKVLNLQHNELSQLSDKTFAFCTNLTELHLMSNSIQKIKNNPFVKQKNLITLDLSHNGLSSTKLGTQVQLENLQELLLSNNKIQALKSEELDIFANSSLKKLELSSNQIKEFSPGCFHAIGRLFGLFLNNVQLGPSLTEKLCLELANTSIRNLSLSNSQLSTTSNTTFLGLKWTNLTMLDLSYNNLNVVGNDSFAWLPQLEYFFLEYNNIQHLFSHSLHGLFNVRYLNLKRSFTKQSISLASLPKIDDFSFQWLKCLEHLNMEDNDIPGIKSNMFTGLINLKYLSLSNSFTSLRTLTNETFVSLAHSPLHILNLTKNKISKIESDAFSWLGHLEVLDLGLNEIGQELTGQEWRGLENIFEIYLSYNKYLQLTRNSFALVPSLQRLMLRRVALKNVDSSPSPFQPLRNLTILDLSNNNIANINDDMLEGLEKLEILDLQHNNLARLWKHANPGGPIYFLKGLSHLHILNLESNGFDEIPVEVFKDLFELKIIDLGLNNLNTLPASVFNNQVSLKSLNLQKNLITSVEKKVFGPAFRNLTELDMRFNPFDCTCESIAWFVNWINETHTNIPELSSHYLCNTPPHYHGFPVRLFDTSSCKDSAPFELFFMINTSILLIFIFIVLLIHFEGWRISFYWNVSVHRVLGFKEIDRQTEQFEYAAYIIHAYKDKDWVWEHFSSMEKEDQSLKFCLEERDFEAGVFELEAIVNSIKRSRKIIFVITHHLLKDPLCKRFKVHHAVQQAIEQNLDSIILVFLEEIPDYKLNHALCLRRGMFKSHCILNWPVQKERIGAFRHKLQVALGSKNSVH
Series [9] deals with HEK293. The series can be described thus: Cytotoxicity against human HEK293 cells transfected with human TLR8 assessed as reduction in cell viability up to 5 uM incubated for 16 hrs by WST-1 assay. The series is classed as cell-based. The settings on record: hek293, 16 h.
For series [10], the target named is T1, Toll-like receptor 8 (Homo sapiens). Description: (§3) Inhibition of human TLR8 expressed in HEK293 cells assessed as reduction in R848-induced NFkappaB production incubated for 16 hrs by quanti-blue SEAP assay. The series is classed as cell-based. An outline of the steps: as §2
A further series deals with T3, Toll-like receptor 8 (Homo sapiens, UniProt Q9NR97).
T3 sequence (Q9NR97 whole entry): T1 sequence (whole entry)
The description is as §3. The series is classed as cell-based. A digest of the protocol:
as §2

Series [11] deals with HEK293. The series can be described thus: Inhibition of human TLR1/2 expressed in HEK293 cells assessed as reduction in Pam3CSK4-induced NFkappaB production at 1.5 to 5 uM incubated for 16 hrs by quanti-blue SEAP assay. The series is classed as cell-based. A digest of the protocol: as §1
Series [12] has as its target T1, Toll-like receptor 8 (Homo sapiens). The series can be described thus: Inhibition of human TLR8 expressed in HEK293 cells assessed as reduction in R848-induced NFkappaB production at 50 uM incubated for 16 hrs by quanti-blue SEAP assay relative to control. The series is classed as cell-based. An outline of the steps: as §2
Series [13] has as its target T2, Toll-like receptor 7 (Homo sapiens). Description: Inhibition of human TLR7 expressed in HEK293 cells assessed as reduction in R848-induced NFkappaB production at 50 uM incubated for 16 hrs by quanti-blue SEAP assay relative to control. The series is classed as cell-based. An outline of the steps:
as §2

Chain of Toll-like receptor 4 (Homo sapiens) (O00206 whole entry): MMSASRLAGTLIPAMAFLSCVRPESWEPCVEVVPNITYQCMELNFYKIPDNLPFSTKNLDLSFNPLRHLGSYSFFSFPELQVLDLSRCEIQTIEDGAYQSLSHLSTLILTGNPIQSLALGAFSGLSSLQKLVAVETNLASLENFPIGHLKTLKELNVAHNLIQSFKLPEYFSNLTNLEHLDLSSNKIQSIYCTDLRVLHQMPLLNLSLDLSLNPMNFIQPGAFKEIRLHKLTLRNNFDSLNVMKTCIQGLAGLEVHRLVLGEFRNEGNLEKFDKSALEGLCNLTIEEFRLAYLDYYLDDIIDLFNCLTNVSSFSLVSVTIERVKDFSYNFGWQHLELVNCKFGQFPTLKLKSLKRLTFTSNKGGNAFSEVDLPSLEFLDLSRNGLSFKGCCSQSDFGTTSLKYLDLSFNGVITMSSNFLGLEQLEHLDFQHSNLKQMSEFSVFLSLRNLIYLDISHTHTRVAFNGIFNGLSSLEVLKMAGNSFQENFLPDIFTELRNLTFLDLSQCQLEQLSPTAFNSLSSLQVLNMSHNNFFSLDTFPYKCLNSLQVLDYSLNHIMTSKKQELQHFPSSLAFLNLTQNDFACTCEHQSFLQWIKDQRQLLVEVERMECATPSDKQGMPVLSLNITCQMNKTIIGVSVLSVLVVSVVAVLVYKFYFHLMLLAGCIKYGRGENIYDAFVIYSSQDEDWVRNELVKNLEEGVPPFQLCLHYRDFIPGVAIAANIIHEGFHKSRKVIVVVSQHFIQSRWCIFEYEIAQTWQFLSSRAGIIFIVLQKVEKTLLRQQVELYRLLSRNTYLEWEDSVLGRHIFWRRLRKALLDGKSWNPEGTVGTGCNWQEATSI

In the case of `O=C(Nc1cc(C(F)(F)F)cc(C(F)(F)F)c1)c1c(F)cccc1Cl`, in series [1], the inhibition came out at 0%. The half-inhibitory concentration (IC50) in [2] amounted to 1400 nM.
`O=C(Nc1c(F)cccc1Cl)c1ccc(Oc2cc(C(F)(F)F)cc(C(F)(F)F)c2)cc1`: the inhibition in series [1] was found to be 0%. The 50% inhibitory concentration (IC50) in [2] is 7100 nM.
Regarding `N#Cc1c(Cl)cccc1Oc1ccc(-c2nnco2)cc1`, the inhibition entry in series [3] and in [5] was “Active” throughout. Moreover, the inhibition result (in [4]; in series [7]; on TLR2/TLR6 (Homo sapiens); in [8]; in the series on HEK293 [11]) was “inactive” each time. Further, the inhibition result in series [6] and in series [10] was “Dose-dependent effect” each time. For the same molecule, in the series on HEK293 [9], the Activity entry is “Non-Toxic”. The IC50 on Toll-like receptor 8 worked out at 1400 nM.
With `CN(C(=O)c1c(F)cccc1Cl)c1ccc(Oc2cc(C(F)(F)F)cc(C(F)(F)F)c2)cc1`, the inhibition in [1] amounted to 0%. Moreover, in series [2], the IC50 worked out at 2900 nM.
As for `O=C(Nc1ccc(Oc2cc(C(F)(F)F)cc(C(F)(F)F)c2)cc1)c1c(F)cccc1C(F)(F)F`, the inhibition in series [12] and in series [13] was 20 to 30% each time.
